For two molecules, MIC results are on record in ChEMBL document CHEMBL1134691, “3-Phenyl-5-acyloxymethyl-2H,5H-furan-2-ones: synthesis and biological activity of a novel group of potential antifungal drugs” (2001).

In brackets after ≈: the same amount, converted by molar mass.

The subject of experiment [1] is Lichtheimia corymbifera. The experiment can be described thus: In vitro inhibition of Absidia corymbifera 272 growth for 24 hours. The experiment is classed as functional. The conditions noted are these: Lichtheimia corymbifera, 24 h; read-out: MIC. The method in brief:
(§1)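 Filamentous isolates tested by microdilution per NCCLS M27-A in RPMI 1640 plus L-glutamine, buffered with 0.165 M MOPS to pH 7.0. Final inoculum 5 × 10^3 cfu/mL. Compounds in DMSO (final ≤2%), 2-fold series over 1000–0.24 µmol/L. Plates held at 35 °C and read visually after 24 and 48 h. MIC taken as 80% inhibition of control growth; determined twice in duplicate.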

Experiment [2] deals with Lichtheimia corymbifera. The experiment can be described thus: In vitro inhibition of Absidia corymbifera 272 growth for 48 hours. Format: functional. To be noted: Lichtheimia corymbifera, 48 h; read-out: MIC. The method in brief: as §1
Experiment [3] deals with Pichia kudriavzevii. The experiment can be described thus: Inhibition of Candida krusei ATCC 6258 growth for 24 hours in vitro. Format: functional. To be noted: ATCC 6258, 24 h. The gist of the method: (§2)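 NCCLS M27-A broth microdilution in RPMI 1640 with L-glutamine and 0.165 M MOPS, pH 7.0. Isolates kept on Sabouraud dextrose agar. Inoculum 5 × 10^3 cfu/mL final. Compounds were diluted in DMSO (≤2% final) and tested in 2-fold dilutions of 1000–0.24 µmol/L. Incubation at 35 °C, OD540 read at 24 and 48 h. MIC = 80% growth inhibition versus control; assays run twice in duplicate.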

The test system of experiment [4] is Pichia kudriavzevii. Nature of the experiment: Inhibition of Candida krusei ATCC 6258 growth for 48 hours in vitro. Format: functional. To be noted: ATCC 6258, 48 h. The gist of the method:
as §2

For experiment [5], the system named is Pichia kudriavzevii. Nature of the experiment: Inhibition of Candida krusei E28 growth for 24 hours in vitro. The experiment is classed as functional. The gist of the method: as §2
The test system of experiment [6] is Pichia kudriavzevii. Nature of the experiment: Inhibition of Candida krusei E28 growth for 48 hours in vitro. The experiment is classed as functional. The method in brief: as §2
For experiment [7], the system named is Aspergillus fumigatus. The experiment can be described thus: Inhibition of Aspergillus fumigatus 231 growth for 48 hours in vitro. The experiment is classed as functional. The conditions noted are these: Aspergillus fumigatus, 48 h; read-out: MIC. The gist of the method: as §1
For experiment [8], the system named is Clavispora lusitaniae. Nature of the experiment: Inhibition of Candida lusitaniae 2446/I growth for 24 hours in vitro. The experiment is classed as functional. The conditions noted are these: Clavispora lusitaniae, 24 h; read-out: MIC. The method in brief: as §2
The subject of experiment [9] is Clavispora lusitaniae. Nature of the experiment: Inhibition of Candida lusitaniae 2446/I growth for 48 hours in vitro. The experiment is classed as functional. The conditions noted are these: Clavispora lusitaniae, 48 h; read-out: MIC. The gist of the method: as §2
In experiment [10] the test system is Candida parapsilosis. The experiment can be described thus: Inhibition of Candida parapsilosis ATCC 22019 growth for 24 hours in vitro. The experiment is classed as functional. The conditions noted are these: Lodderomyces parapsilosis, ATCC 22019, 24 h. The method in brief: as §2
Experiment [11] relates to Candida parapsilosis. The experiment can be described thus: Inhibition of Candida parapsilosis ATCC 22019 growth for 48 hours in vitro. Format: functional. The conditions noted are these: Lodderomyces parapsilosis, ATCC 22019, 48 h. The gist of the method:
as §2

For experiment [12], the system named is Candida albicans. Nature of the experiment: Inhibition of Candida albicans ATCC 44859 growth for 24 hours in vitro. The experiment is classed as functional. To be noted: Candida albicans, ATCC 44859, 24 h; read-out: MIC. The gist of the method:
as §2

Experiment [13] deals with Candida albicans. Nature of the experiment: Inhibition of Candida albicans ATCC 44859 growth for 48 hours in vitro. To be noted: Candida albicans, ATCC 44859, 48 h; read-out: MIC. Format: functional. The gist of the method:
as §2

For experiment [14], the system named is Candida albicans. The experiment can be described thus: Inhibition of Candida albicans ATCC 90028 for 24 hours in vitro. To be noted: ATCC 90028, 24 h. Format: functional. The method in brief:
as §2

Experiment [15] deals with Candida albicans. The experiment can be described thus: Inhibition of Candida albicans ATCC 90028 for 48 hours in vitro. The experiment is classed as functional. To be noted: ATCC 90028, 48 h. The gist of the method:
as §2

For experiment [16], the system named is Nakaseomyces glabratus. The experiment can be described thus: Inhibition of Candida glabrata 20/I growth for 24 hours in vitro. The experiment is classed as functional. The conditions noted are these: Nakaseomyces glabratus, 24 h; read-out: MIC. The gist of the method:
as §2

Experiment [17] relates to Nakaseomyces glabratus. Nature of the experiment: Inhibition of Candida glabrata 20/I growth for 48 hours in vitro. Format: functional. The conditions noted are these: Nakaseomyces glabratus, 48 h; read-out: MIC. The method in brief:
as §2

In experiment [18] the test system is Candida tropicalis. Nature of the experiment: Inhibition of Candida tropicalis 156 growth for 24 hours in vitro. Format: functional. The method in brief: as §2
In experiment [19] the test system is Trichosporon beigelii. Nature of the experiment: Inhibition of Trichosporon beigelli 1188 for 24 hours in vitro. Format: functional. To be noted: Trichosporon beigelii, 24 h; read-out: MIC. The method in brief: (§3)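 Microdilution following NCCLS M27-A. Medium: RPMI 1640 with L-glutamine, 0.165 M MOPS, pH 7.0. Final inoculum 5 × 10^3 cfu/mL. Compounds dissolved in DMSO, final ≤2%, serially halved from 1000 to 0.24 µmol/L. Incubated at 35 °C and read at 24 and 48 h. MIC defined as 80% inhibition of control growth; run twice in duplicate.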

Experiment [20] relates to Trichosporon beigelii. Nature of the experiment: Inhibition of Trichosporon beigelli 1188 for 48 hours in vitro. Format: functional. The conditions noted are these: Trichosporon beigelii, 48 h; read-out: MIC. The method in brief:
as §3

Experiment [21] in a line: Inhibition of Trichophyton mentagrophytes 445 growth for 72 hours in vitro. Format: functional, Arthroderma benhamiae. To be noted: Trichophyton benhamiae, 72 h; read-out: MIC. The gist of the method:
(§4)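 Dermatophyte grown in MOPS-buffered (0.165 M, pH 7.0) RPMI 1640 containing L-glutamine, in an M27-A microdilution format. Inoculum 5 × 10^3 cfu/mL final. Compounds from DMSO stocks (≤2% final), 2-fold dilutions 1000–0.24 µmol/L. Incubated at 35 °C, growth judged visually at 72 and 120 h. MIC endpoint is 80% inhibition relative to control; measured twice in duplicate.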

Experiment [22] in a line: Inhibition of Trichophyton mentagrophytes 445 growth for 120 hours in vitro. The experiment is classed as functional, Arthroderma benhamiae. To be noted: Trichophyton benhamiae, 120 h; read-out: MIC. The method in brief:
as §4

Experiment [23] relates to Aspergillus fumigatus. Nature of the experiment: Inhibition of Aspergillus fumigatus 231 growth for 24 hours in vitro. The conditions noted are these: Aspergillus fumigatus, 24 h; read-out: MIC. Format: functional. The method in brief:
as §1

Experiment [24] concerns Candida tropicalis. Nature of the experiment: Inhibition of Candida tropicalis 156 growth for 48 hours in vitro. Format: functional. The gist of the method: as §2
Where [25] appears, read: Pichia kudriavzevii, read-out: MIC.
Where [26] appears, read: Candida albicans, read-out: MIC.

With `O=C1OC(COC(=O)c2ccc(Cl)cc2)C=C1c1ccc(Br)cc1` (stereo not drawn), the MIC was 7.81 µM (≈ 3.18 µg/mL) in the experiment with Lichtheimia corymbifera [1]; 15.6 µM (≈ 6.37 µg/mL) in the experiment on Lichtheimia corymbifera [2]; 7.81 µM (≈ 3.18 µg/mL) in the experiment on Pichia kudriavzevii [3] (setting [25]); 15.6 µM (≈ 6.37 µg/mL) with Pichia kudriavzevii [4] (setting [25]); 7.81 µM (≈ 3.18 µg/mL) with Pichia kudriavzevii [5] (Pichia kudriavzevii, 24 h, read-out: MIC); 15.6 µM (≈ 6.37 µg/mL) in the experiment on Pichia kudriavzevii [6] (Pichia kudriavzevii, 48 h, read-out: MIC). Also, the MIC with Aspergillus fumigatus [7] turned out to be 3.91 µM (≈ 1.59 µg/mL); in the experiment on Clavispora lusitaniae [8] it was 3.91 µM (≈ 1.59 µg/mL); with Clavispora lusitaniae [9], 7.81 µM (≈ 3.18 µg/mL); in the experiment on Candida parapsilosis [10] (read-out: MIC), 7.81 µM (≈ 3.18 µg/mL); with Candida parapsilosis [11] (read-out: MIC), 15.6 µM (≈ 6.37 µg/mL); with Candida albicans [12] it was 1.95 µM (≈ 0.795 µg/mL). Moreover, the MIC with Candida albicans [13] was found to be 3.91 µM (≈ 1.59 µg/mL); in the experiment with Candida albicans [14] (setting [26]), 3.91 µM (≈ 1.59 µg/mL); in the experiment with Candida albicans [15] (setting [26]), 7.81 µM (≈ 3.18 µg/mL); in the experiment on Nakaseomyces glabratus [16] it was 1.95 µM (≈ 0.795 µg/mL); with Nakaseomyces glabratus [17] it was 1.95 µM (≈ 0.795 µg/mL); in the experiment on Candida tropicalis [18] (Candida tropicalis, 24 h, read-out: MIC), 7.81 µM (≈ 3.18 µg/mL). Further, the MIC with Trichosporon beigelii [19] turned out to be 3.91 µM (≈ 1.59 µg/mL); in the experiment on Trichosporon beigelii [20], 15.6 µM (≈ 6.37 µg/mL); in experiment [21] it was 1.95 µM (≈ 0.795 µg/mL); in [22] it was 3.91 µM (≈ 1.59 µg/mL); with Aspergillus fumigatus [23], 0.98 µM (≈ 0.399 µg/mL); in the experiment with Candida tropicalis [24] (Candida tropicalis, 48 h, read-out: MIC), 15.6 µM (≈ 6.37 µg/mL).
In the case of `COc1ccc(C2=CC(CO)OC2=O)cc1` (stereo not drawn), the MIC in the experiment with Lichtheimia corymbifera [1] stood at 31.2 µM (≈ 6.88 µg/mL); in the experiment on Lichtheimia corymbifera [2], 62.5 µM (≈ 13.8 µg/mL); in the experiment on Pichia kudriavzevii [3], 62.5 µM (≈ 13.8 µg/mL); in the experiment with Pichia kudriavzevii [4] it was 125 µM (≈ 27.5 µg/mL); in the experiment with Pichia kudriavzevii [5], 62.5 µM (≈ 13.8 µg/mL); against Pichia kudriavzevii [6], 125 µM (≈ 27.5 µg/mL). Also, the MIC in the experiment on Aspergillus fumigatus [7] is 500 µM (≈ 110 µg/mL); in the experiment on Clavispora lusitaniae [8], 31.2 µM (≈ 6.88 µg/mL); with Clavispora lusitaniae [9] it was 125 µM (≈ 27.5 µg/mL); against Candida parapsilosis [10], 250 µM (≈ 55.1 µg/mL); against Candida parapsilosis [11] it was 500 µM (≈ 110 µg/mL); in the experiment on Candida albicans [12], 15.6 µM (≈ 3.44 µg/mL). In addition, the MIC with Candida albicans [13] worked out at 62.5 µM (≈ 13.8 µg/mL); against Candida albicans [14] it was 31.2 µM (≈ 6.88 µg/mL); in the experiment on Candida albicans [15], 62.5 µM (≈ 13.8 µg/mL); in the experiment with Nakaseomyces glabratus [16], 125 µM (≈ 27.5 µg/mL); in the experiment with Nakaseomyces glabratus [17], 250 µM (≈ 55.1 µg/mL); in the experiment on Candida tropicalis [18], 125 µM (≈ 27.5 µg/mL). Further, the minimal inhibitory concentration (MIC) was determined as 500 µM (≈ 110 µg/mL) in the experiment with Trichosporon beigelii [19]; 1000 µM (≈ 220 µg/mL) in the experiment on Trichosporon beigelii [20]; 15.6 µM (≈ 3.44 µg/mL) in [21]; 62.5 µM (≈ 13.8 µg/mL) in experiment [22]; 125 µM (≈ 27.5 µg/mL) in the experiment on Aspergillus fumigatus [23]; 250 µM (≈ 55.1 µg/mL) against Candida tropicalis [24].

A word on the MIC: it is the smallest concentration in the dilution series that meets the test's criterion for growth inhibition.
